The values below come from PubChem BioAssay AID651787 (The Scripps Research Institute Molecular Screening Center, 2012).

The campaign covered roughly 2,400 compounds. About 1,200 (50%) were called active. The set was probably picked from earlier hits. A selection follows. Unmarked numbers belong to inactive results.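 The calls were made as follows: active = activation above the run cutoff, the mean activation over all tested wells plus 3 SD (cut at about 12% in these data); inactive = the rest.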

The nature of this assay: calcium rise in parental Ga16 cells – cell-based, fluorescence, CHO-Ga16 parental line, counter-screen for hTAAR1 agonist project (AID 651787). The note with it: Fluo-8 calcium fluorescence, at 3 µM, active compounds read high, normalized to maximal ATP response, DMSO zero. Put shortly:
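Assay system: Gα16-overexpressing parental CHO cells; read-out basis: percent activation from max/basal fluorescence ratio; schedule: 17-24 h seeding, dye 75 min 37 °C, 30 min RT; control set: DMSO (0%) and EC100 ATP (100%); signal: kinetic Fluo-8 calcium fluorescence, ex 470-495/em 515-575 nm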
(The purpose of a counterscreen is to sort out artefacts and off-target activity.)
With `O=C1NC(=O)N(Cc2ccco2)C(=O)/C1=C\c1ccc(-c2ccc(F)cc2)o1`, the activation is 21.1% (active).
Next, `CC(Cc1ccccc1)NC=O` (centres undefined): 6.88%.
For the compound `CCCCC(=O)N/N=C/c1c(O)n(CC)c(=S)n(CC)c1=O`, the activation was 90.1% (active).
Consider `NCC(O)c1ccc(O)cc1` (centres undefined), for which the activation is 1.74%.
Turning to `COc1ccc(Br)cc1CNCCc1cccc(Cl)c1`, the activation was 17.7% (active).
Under `Clc1ccc2nc3c(c(-c4ccccc4)c2c1)CNCC3` stands 3.65%; under `Cc1cccc(N2C(=O)NC(=O)/C(=C\c3cnn(-c4ccccc4)c3)C2=O)c1`, 25.1% (active); under `c1ccc(CCNC2CCCCCC2)cc1`, 0.13%.
On to `CCC(=NCCc1ccccc1)c1c(O)n(C2CCCCC2)c(=O)[nH]c1=O`, for which the activation is 4.36%.
